E coli WT inh = growth inhibitors of wild type E. coli, primary screen, strain BW25113 wild type, absorbance readout. E. coli BW25113 growth inhibition, OD600. inhibition, % at 10 µM. 0.05% of 20,000 active; in the data active = inhibition above about 40%;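 also: bacteria exposed to compound for 20 hours at 37 °C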
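assay system = bacterial strain in a whole-cell growth screen | quantity = inoculum from a 1:1000 dilution of a 1.5 h subculture | buffer or medium = LB broth with 50 µg/mL kanamycin | compound dosing = one dose, 10 µM final | schedule = compound exposure of 20 h at 37 °C | technique = absorbance at 615 nm as a measure of bacterial growth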
Active calls of the source: *. These entries were drawn from the full list.

SMILES | E coli WT inh
COC(=O)c1ccc(-c2ccc(CNCC(O)c3ccccc3)o2)cc1 (configuration not stated) | 0
COC(=O)c1ccc(Cl)c(NC(=O)CN(c2ccc3c(c2)OCO3)S(C)(=O)=O)c1 | -1
Cc1cc(NC(=O)C23CCC(C)(c4nc5cc(Cl)c(Cl)cc5nc42)C3(C)C)no1 (configuration not stated) | 6
Cc1ccc(-n2nnnc2SCC(=O)Nc2ccc3c(c2)COC3=O)cc1C | -7
COC(=O)CCCCCNc1ccc(C(=O)OC)cc1N | -5
C=CCn1c(SCC#N)nc2c(c1=O)C(C)(C)Cc1ccccc1-2 | 0
CCn1cc(C(C)NC(=O)COc2ccc(Cl)cc2C)c(C)n1 (configuration not stated) | -6
O=C(c1ccccc1NS(=O)(=O)c1ccc(Br)s1)N1CCOCC1 | -9
COc1nc(N2CCOCC2)nc(-n2cccc2)n1 | 6
Cc1nc2sc(C(c3ccccc3)N3CCN(c4ccccc4F)CC3)c(O)n2n1 (configuration not stated) | 14
CCOC(=O)c1ccccc1NC1CC(=O)N(c2ccccc2C)C1=O (configuration not stated) | -1
Cc1cc(C)cc(OC(=O)N2CCOCC2)c1 | -10
Cc1nnc(SC(=O)N2c3ccccc3Sc3ccccc32)s1 | 4
COc1ccc(N2CCN(C(=O)CCNS(=O)(=O)c3ccc(Br)s3)CC2)cc1 | 5
CC12C(=O)N(CCC(=O)O)C(=O)C1C1C=CC2C1 (configuration not stated) | -6
O=C(CN1C(=O)C2C3C=CC(C3)C2C1=O)NCc1ccc2c(c1)OCO2 (configuration not stated) | 5
O=C(CC1(O)C(=O)Nc2ccc(Br)cc21)c1ccc2c(c1)OCO2 (configuration not stated) | -9
CCn1c(SCCC#N)nnc1-c1ccncc1 | -22
CN(C)CCNS(=O)(=O)c1ccc(Cl)cc1 | 7
CCOc1ccc(OCC)c(NC(=O)C2CCN(c3ncccn3)CC2)c1 | 0
CCOc1cc(C(=O)Nc2ccccc2N2CCN(S(C)(=O)=O)CC2)cc(OCC)c1OCC | -20
O=C(Nc1ccc(O)cc1)c1ccc(C(=O)c2ccccc2)o1 | -1
CCOC(=O)c1oc2ccccc2c1NC(=O)c1cccc(OC)c1OC | 16
Cc1ccc(S(=O)(=O)N(C)CC(=O)Nc2ccncc2)cc1 | -1
O=C1c2ccccc2C(=O)N1Cc1nc2ccccc2c(=O)n1CCN1CCOCC1 | -2
SMILES | E coli WT inh
COc1ccc(OC)c(S(=O)(=O)Nc2ccc(O)c(Sc3ncn[nH]3)c2)c1 | -16
Cc1cn([C@H]2C=C[C@@H](CO)O2)c(=O)[nH]c1=O | 2
Cc1ccc(S(=O)(=O)N2CCN(C(=O)CSc3nnnn3C)C2)cc1 | 9
CN(C)CCCN1C(=O)C(=O)/C(=C(/O)c2ccc3c(c2)OCCO3)C1c1ccccn1 (configuration not stated) | -20
CCCc1cc(C(=O)N2CCN(c3ccccc3C)CC2)cs1 | -16
CCn1cc(C(=O)NCc2ccco2)c(=O)c2cc(F)c(N3CCN(C(=O)c4ccco4)CC3)cc21 | 10
Cc1ccc(-n2c(SCC3CCCCO3)nnc2-c2ccco2)cc1 (configuration not stated) | 2
CC1CCN(c2nc3c(c(=O)[nH]c(=O)n3C)n2CCSc2ncccn2)CC1 | 17
CCCCNc1cc(C(=O)O)cc(S(N)(=O)=O)c1Oc1ccccc1 | -2
Cc1ccc(-n2c(Cc3cccn3C)nnc2SCC(=O)NCc2ccc3c(c2)OCO3)cc1 | 19
CCOC(=O)N1CCN(c2cc3[nH]c(=S)[nH]c3cc2F)CC1 | 10
Cc1ccc2nc3c(cc(C(N)=S)c(=N)n3CCCOC(C)C)c(=O)n2c1 | -14
CC1(C)NC(=O)N(CNc2cc(Cl)ccc2Cl)C1=O | 4
O=c1oc2c3c4c(cc2cc1-c1nc2ccccc2[nH]1)CCCN4CCC3 | -1
CCCC1C(C#N)=C(N)Oc2n[nH]c(C(C)(C)C)c21 (configuration not stated) | 16
Cc1oc2nc(SCC(=O)N3CCCCC3)nc(N)c2c1C | 4
COc1ccc(-c2noc(CSc3nc(N)c(-c4ccccc4)c(=O)[nH]3)n2)cc1 | -20
COc1ccc(N(CC(=O)N2CCCCC2)S(=O)(=O)c2ccccc2)c(OC)c1 | 3
O=C(CCSc1nc(-c2ccco2)cc(C(F)(F)F)n1)N1CCCc2ccccc21 | -14
COC(=O)c1ccccc1NC(=O)CN(C)S(=O)(=O)c1cc(C)ccc1OC | -20
CCOC(=O)c1ccc(NC(=O)CSc2nnnn2CCCO)cc1 | 6
O=C(NC1CCCCC1)C(c1ccco1)N(Cc1cccnc1)C(=O)C1COc2ccccc2O1 (configuration not stated) | -8
O=S(=O)(c1ccc(Oc2ccc(Br)cc2)cc1)N1CCOCC1 | -27
Cc1nc2ccc(C(C(F)(F)F)(C(F)(F)F)C(F)(F)F)cc2[nH]1 | -8
N#Cc1cccc(-c2cn(S(=O)(=O)c3ccc(Cl)cc3)nc2N)c1 | -21
SMILES | E coli WT inh
O=C(Cn1cnc2ccccc2c1=O)NCCC(=O)N1CCN(c2ccccc2)CC1 | 9
CCc1ccccc1NC(=O)CC(O)(C(=O)OC)C(F)(F)F (configuration not stated) | -25
CCCCC(=O)Nc1cccc(-c2nn3c(C)nnc3s2)c1 | -25
CC(C)(C)OC(=O)N1CCN(c2ccc(NC(=O)c3cc4ccccc4oc3=O)cc2)CC1 | -2
O=C(NCCc1ccccc1)c1ccccc1NS(=O)(=O)N1CCCC1 | -21
O=c1[nH]c(/C(=N\O)c2ccccc2)no1 | -6
Cc1nn(C(=O)CCCC(=O)n2nc(C)c(Cl)c2C)c(C)c1Cl | 3
CC(C)(C)Nc1nc(NC(C)(C)C)nc(-n2ccnc2)n1 | 6
CCN1CCN(C(=O)Nc2cccc(C(F)(F)F)c2)CC1 | -11
CCOc1cc(C(=O)N(C)c2ccccc2)cc(OCC)c1OCC | 5
O=C(NCc1ccc(N2CCCC2=O)cc1)Nc1cccc(Cl)c1 | -7
O=C(O)CCNS(=O)(=O)c1ccc(Oc2ccccc2)cc1 | -29
C1CNCCNCCNCCN1 | 0
COc1ccccc1-c1nnc(SCC(=O)OC(C)C)o1 | -21
Cc1cc(C)c2c(n1)nn1c(N3CCN(c4ccccc4C)CC3)cc(C)nc21 | 0
c1ccc(-c2cc(CSc3nc4ccccc4[nH]3)on2)cc1 | 10

High-throughput results deposited in PubChem by SRMLSC.
